Test results taken from PMC5720355 (ACS chemical biology, 2017).

Experiments:
20S proteasome = conditions: read-out: EC50, enhancing 20S mediated protein degradation; cited from earlier work
[1] = molecular target: purified 20S proteasome with tau441 and GAPDH (Homo sapiens, UniProt P25787+P60900); assay: In vitro degradation of tau441; format: biochemical; conditions: compounds 30 μM; SDS 0.02%
Outline: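 Pre-incubate 15nM purified human 20S proteasome with test compound or vehicle for 20 min at RT in 20mM HEPES pH 7.4, 2mM EDTA, 1mM EGTA. Add recombinant tau441 plus GAPDH (0.1μM each, final) and incubate 1 h at 37 °C. Resolve on a 4-20% tris-glycine gel and immunoblot. Quantify tau by densitometry against untreated tau control.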

[2] = molecular target: human constitutive 20S proteasome (CT-L, β5) (Homo sapiens, UniProt P25787+P60900); assay: Proteasome activity assay, 20S chymotrypsin-like; format: biochemical; conditions: for enhancement of 20S proteolytic (CT-L) activity, in words: CT-L peptide substrate
[3] = system: HEK 293 cells stably expressing ODC-GFPSpark; assay: ODC-GFPSpark degradation in HEK 293T cells, immunoblot; format: cell-based, human; conditions: 50 μM, 24 h, cycloheximide 20 μg/mL
[4] = system: Glioblastoma (U87-MG) cells; assay: Tau degradation in U87MG cells, immunoblot; format: cell-based, human; conditions: 50 μM, 24 h, cycloheximide 20 μg/mL
[5] = molecular target: purified human 20S proteasome with α-synuclein and GAPDH (Homo sapiens, UniProt P25787+P60900); assay: In vitro degradation of α-synuclein; format: biochemical
Outline: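 Pre-incubate 15nM purified human 20S with test compound (3, 10, 30 μM) or vehicle for 20 min at RT in 20mM HEPES pH 7.4, 2mM EDTA, 1mM EGTA. Add recombinant α-synuclein and GAPDH (0.5μM each, final) and incubate 1 h at 37 °C. Immunoblot α-syn and GAPDH. Controls: reactions without 20S, and 20S pre-treated with bortezomib (3μM).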

[6] = molecular target: human constitutive 20S proteasome (Casp-L, β1) (Homo sapiens, UniProt P25787+P60900); assay: Proteasome activity assay, 20S caspase-like; format: biochemical; conditions: read-out: EC50, caspase-like (Casp-L) activity; Z-LLE-AMC
[7] = molecular target: human constitutive 20S proteasome (T-L, β2) (Homo sapiens, UniProt P25787+P60900); assay: Proteasome activity assay, 20S tryptic-like; format: biochemical; conditions: read-out: EC50, tryptic-like (T-L) activity; Boc-LRR-AMC
26S proteasome = 26S proteasome (Homo sapiens, UniProt P25787+P60900); assay: Proteasome activity assay, 26S-mediated proteolysis of CT-L peptide probe; format: biochemical
Outline: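 Pre-incubate 1nM human 26S proteasome with test compound for 10 min at RT in 50mM Tris-HCl pH 7.5 containing 5mM MgCl2 and 2.5mM ATP. Add Suc-LLVY-AMC (10μM) and read the fluorescence increase per minute for 1 h at 37 °C (380-460nm). Express activity as fold of vehicle control.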

rate of 20S-mediated degradation of tau compared to 20S/vehicle control [1]	enhancement of 20S proteolytic (CT-L) activity, in words [2]	SMILES	GFP-ODC levels compared to controls [3]	tau concentrations compared to the vehicle control [4]	further results
		CCCCC/C=C\C/C=C\C/C=C\C/C=C\CCCC(=O)Nc1ccc(O)cc1 [AM-404]			EC50 (20S proteasome): ~32 µM
significantly enhance	enhanced 20S proteolytic activity	CN(C)CCCN1c2ccccc2Sc2ccc(Cl)cc21 [chlorpromazine, reference compound]	reduced GFP-ODC levels	significantly reducing tau concentrations	
		CC(C)CCCN1c2ccccc2Sc2ccccc21 [compound 1]		modest clearance of tau	
significantly enhance	enhanced 20S proteolytic activity	O=S(=O)(O)CCCCN1c2ccccc2Sc2ccccc21 [compound 2]	reduced GFP-ODC levels	significantly reducing tau concentrations	rate of 20S-mediated degradation of α-syn compared to 20S/vehicle control ([5]; 3, 10 and 30 μM, concentration-dependent): significantly enhanced; α-Syn levels in the absence of 20S or with 20S pretreated with bortezomib ([5]; BTZ 3 μM): unaffected; 20S-mediated degradation of the structured protein GAPDH ([5]; any of the concentrations tested (3, 10, 30 μM)): does not enhance; EC50 [6]: 4.8 µM; EC50 [7]: 10 µM; fold enhancement of 20S activity ([2]; at 10 μM): ~4 fold; concentration above which 20S activity drops ([2]; concentration response up to 70 μM, CT-L substrate): > 35 µM; effect on 26S-mediated proteolysis of the CT-L peptide probe (26S proteasome): did not affect

SMILES	rate of 20S-mediated degradation of tau compared to 20S/vehicle control [1]	enhancement of 20S proteolytic (CT-L) activity, in words [2]	GFP-ODC levels compared to controls [3]	tau concentrations compared to the vehicle control [4]	further results
CCCCCCCCCCCCOS(=O)(=O)[O-].[Na+] [SDS, sodium dodecyl sulfate]	prevents				
O=S(=O)(O)CCCN1c2ccccc2Sc2ccc(Cl)cc21 [compound 3]		no significant enhancement			
